Results gathered from unrelated publications.
Compare with care: the assays were run in different laboratories. Values after ≈ are worked out from the molar mass of the structure shown.

For `COc1ccc(C=NNC(=S)Nc2cccnc2)cc1`, the IC50 was 892 µM (Leishmania major; parasite growth; J774.A1; 72 h, intracellular, amastigote).
The EC50 of `COc1ccc(Nc2cnnc3cc(-c4cnc(N5CCCN(C)CC5)nc4)ccc23)cc1Cl` is reported as greater than 2.1 µM (Leishmania major; parasite growth; intracellular, amastigote).
`CC[C@H]1OC(=O)[C@H](C)[C@@H](O[C@H]2C[C@@](C)(OC)[C@@H](O)[C@H](C)O2)[C@H](C)[C@@H](O[C@@H]2O[C@H](C)C[C@H](N(C)C)[C@H]2O)[C@](C)(O)C[C@@H](C)/C(=N\OCOCCOC)[C@H](C)[C@@H](O)[C@]1(C)O` has an MIC of 128 mg/L (≈ 153 µM) (Enterococcus faecalis; microbial growth, agar dilution; ATCC29212).
`COc1ccc(Nc2cnnc3ccc(-c4ccc(N5CCN(C)CC5)cc4)cc23)cc1Cl` gave an EC50 of greater than 22 µM (Leishmania major; parasite growth; intracellular, amastigote).
With `C/C(=N\c1nc(N)nc(/N=C(\C)c2c(O)c3ccccc3oc2=O)n1)c1c(O)c2ccccc2oc1=O` the MIC was 31.2 mg/L (≈ 62.7 µM) (Aspergillus glaucus; microbial growth, broth dilution; 48 h).
For `Cc1ccc(Nc2cnnc3ccc(-c4ccc(N5CCN(C)CC5)cc4)cc23)cn1`, the EC50 was greater than 24 µM (Leishmania major; parasite growth; intracellular, amastigote).
`C/C(=N\C1CCCCC1/N=C(\C)c1c(O)c2ccccc2oc1=O)c1c(O)c2ccccc2oc1=O` (stereo not shown) has an MIC of 31.2 mg/L (≈ 64.2 µM) (Aspergillus glaucus; microbial growth, broth dilution; 48 h).
The IC50 of `CNC(=S)NN=Cc1ccc(OC)c(OC)c1` is reported as 54.3 µM (Leishmania major; parasite growth, MTT; 72 h, promastigote).
`CC1(C)S[C@@H]2[C@H](NC(=O)[C@H](N)c3ccccc3)C(=O)N2[C@H]1C(=O)O` gave an MIC of 64 mg/L (≈ 183 µM) (Enterococcus faecalis; microbial growth, agar dilution; ATCC29212).
For `CN1CCN(c2ccc(-c3ccc4c(Nc5ncccn5)cnnc4c3)cc2)CC1`, the EC50 was greater than 12.6 µM (Leishmania major; parasite growth; intracellular, amastigote).
`CNC(=S)NN=Cc1ccc(C)cc1` has an IC50 of 938 µM (Leishmania major; parasite growth, MTT; 72 h, promastigote).
The MIC50 of `C=C[C@]1(C)C[C@@H](OC(=O)CS[C@@H]2C[C@H]3CC[C@@H](C2)N3C)[C@]2(C)[C@H](C)CC[C@]3(CCC(=O)[C@H]32)[C@@H](C)[C@@H]1O` is reported as greater than 128 mg/L (Enterococcus faecalis; microbial growth; clinical isolate).
`Cc1c2c(nn1C)CSCc1cc(n(C)n1)CSc1cc(c3ccccc3c1)OCCCc1c(C(=O)O)n(C)c3c-2c(Cl)ccc13` has an MIC50 of 25 µM (Enterococcus faecalis; microbial growth, broth dilution; clinical isolate).
With `CC1(C)S[C@@H]2[C@H](NC(=O)[C@H](N)c3ccccc3)C(=O)N2[C@H]1C(=O)O` the MIC was 0.5 mg/L (≈ 1.43 µM) (Enterococcus faecalis; microbial growth, broth dilution; ATCC19433; 12 h).
`CN1CCN(c2ccc(-c3ccc4c(Nc5cnccn5)cnnc4c3)cc2)CC1` has an EC50 of greater than 25 µM (Leishmania major; parasite growth; intracellular, amastigote).
The IC50 of `CNC(=S)NN=Cc1ccc(Br)cc1` is reported as 31.8 µM (Leishmania major; parasite growth; J774.A1; 72 h, intracellular, amastigote).
`COc1c(N2C[C@@H]3CCCN[C@@H]3C2)c(F)cc2c(=O)c(C(=O)O)cn(C3CC3)c12` has an MIC90 of 1 mg/L (≈ 2.49 µM) (Enterococcus faecalis; microbial growth, broth dilution; clinical isolate).
The IC50 of `CNC(=S)NN=Cc1ccc([N+](=O)[O-])cc1` is reported as 177 µM (Leishmania major; parasite growth; J774.A1; 72 h, intracellular, amastigote).
For `CC(=O)NC[C@H]1CN(c2ccc(N3CCOCC3)c(F)c2)C(=O)O1`, the MIC50 was 0.5 mg/L (Enterococcus faecalis; microbial growth, broth dilution; clinical isolate).
